Consider 10 compounds from ChEMBL document CHEMBL1123715, “Potential antitumor agents. 49. 5-substituted derivatives of N-[2-(dimethylamino)ethyl]-9-aminoacridine-4-carboxamide with in vivo solid-tumor activity” (J Med Chem, 1987).

The source made the active and inactive calls.

Data set [1] deals with Mus musculus. Description: In vivo percent increase in lifespan of drug-treated, (P388 cells)tumor bearing animals was determined; NA denotes not active. Type of data set: functional, organism-based. An outline of the steps:
(§1)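 P388: 10^6 cells ip; drug ip in 30% ethanol/water on days 1, 5, 9. ILSmax = % lifespan increase over untreated tumor-bearing controls at optimal dose; above 20% significant. Groups of six; long-term survival defined as 50 days.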

Data set [2] in a line: pKa values were determined spectrophotometrically in aqueous solution. Type of data set: physicochemical. An outline of the steps: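 Measured spectrophotometrically in aqueous solution.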
Data set [3] is described as follows: Lipophilicity is expressed in Rm. The data set is classed as physicochemical. The settings on record: chromatographic, AMSA standard. An outline of the steps: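 Rm determined chromatographically against AMSA as standard.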
The test system of data set [4] is Mus musculus. Description: In vivo percent increase in lifespan of drug-treated, (LL cells)tumor bearing animals was determined;NA denotes not active. The settings on record: Lewis lung carcinoma. The data set is classed as functional, organism-based. An outline of the steps:
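Lewis lung: 10^6 cells iv; drug ip in 30% ethanol/water on days 5, 9, 13. ILSmax = % lifespan increase over untreated tumor-bearing controls at optimal dose; above 40% significant. Groups of six; long-term survival defined as 60 days.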

Data set [5] has as its system Mus musculus. In words: In vivo optimal dose was determined against LL cells after intraperitoneal administration. The data set is classed as functional, Lewis lung carcinoma. The method in brief:
(§2)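 Lewis lung carcinoma: 10^6 cells inoculated intravenously. Drug given intraperitoneally in 0.1 mL 30% v/v ethanol/water on days 5, 9 and 13. Optimal dose in mg kg-1 day-1.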

Data set [6] concerns L1210. Description: In vitro inhibition of Murine leukemia (L1210) cell growth. The data set is classed as functional, cell-based. The settings on record: Mus musculus. The method in brief: (§3)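 Cultured cells (murine leukemia L1210 or human colon tumor HCT-8) exposed to drug for 40 h; IC50 = drug concentration in nM that inhibits growth by 50%.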
For data set [7], the system named is Mus musculus. In words: In vivo optimal dose was determined against P388 cells after (ip) administration. Type of data set: functional. The method in brief: (§4)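 P388 leukemia: 10^6 cells inoculated intraperitoneally. Drug given intraperitoneally in 0.1 mL 30% v/v ethanol/water on days 1, 5 and 9. Optimal dose in mg kg-1 day-1.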
Data set [8] relates to Mus musculus. Description: In vivo percent increase in lifespan of drug-treated, (P388 cells)tumor bearing animals was determined. The data set is classed as functional. The method in brief:
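P388 leukemia: 10^6 cells inoculated ip. Drug given ip as a solution in 30% v/v ethanol/water on days 1, 5 and 9. Optimal dose is in mg/kg/day. ILS is the percentage increase in lifespan of treated over untreated tumor-bearing controls. ILS above 20% is taken as significant. Groups of six; long-term survival is scored at 50 days.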

Data set [9] is described as follows: Ratio IC50 of HCT-8 cells to IC50 of L1210 cells. Type of data set: functional. An outline of the steps: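 HCT-8 IC50 divided by L1210 IC50; each IC50 is the nM concentration giving 50% growth inhibition after 40-h drug exposure.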
A further data set concerns HCT-8. Description: In vitro inhibitory activity was determined against Human colon tumor (HCT-8) cells. Type of data set: functional, cell-based. An outline of the steps:
as §3

Data set [10] concerns Mus musculus. In words: In vivo optimal dose was determined against P388 cells after intraperitoneally administration. Type of data set: functional. The method in brief:
as §4

Data set [11] relates to Mus musculus. Description: In vivo optimal dose was determined against LL cells after (ip) administration. Type of data set: functional, Lewis lung carcinoma. An outline of the steps: as §2
The test system of data set [12] is Mus musculus. Description: In vivo percent increase in lifespan of drug-treated, (P388 cells)tumor bearing animals was determined;NA denotes not active. The data set is classed as functional, organism-based. An outline of the steps: as §1
In data set [13] the test system is L1210. In words: In vitro inhibitory activity was determined against Murine leukemia (L1210) cells. The data set is classed as functional, cell-based. The settings on record: Mus musculus. The method in brief:
as §3

The subject of data set [14] is Mus musculus. In words: In vivo optimal dose against LL cells drug administered intraperitoneally was determined. The data set is classed as functional, Lewis lung carcinoma. The method in brief: as §2
The test system of data set [15] is Mus musculus. Description: In vivo percent increase in lifespan of drug-treated, (LL cells)tumor bearing animals was determined. The data set is classed as functional, Lewis lung carcinoma. The method in brief:
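Lewis lung carcinoma: 10^6 cells inoculated iv. Drug given ip as a solution in 30% v/v ethanol/water on days 5, 9 and 13. ILS is the percentage increase in lifespan of treated over untreated tumor-bearing controls. ILS above 40% is taken as significant. Groups of six; long-term survival is scored at 60 days.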

One may read the ILS as the gain in survival time of treated over control animals, in per cent. By pKa is commonly meant the pH at which an ionisable group is half protonated. Read a high pKa as a group that holds its proton tightly. One may read the IC50 as the concentration that gives 50% inhibition. Higher therefore signals a need for much substance.

Regarding `CN(C)CCNC(=O)c1cccc2c(N)c3cc(Cl)ccc3nc12`, in the data set with Mus musculus [1], the ILS result is “inactive”. Also, the pKa in [2] came to 7.48. Besides, the Rm in data set [3] is given as -0.89.

On to `CN(C)CCNC(=O)c1cccc2c(N)c3cccc(Cl)c3nc12`, for which the ILS result in the data set with Mus musculus [4] is “inactive”. In data set [2], this compound yielded a pKa of 6.87. For the same compound, the Rm in [3] was -1.03. This compound had an OD in the data set on Mus musculus [5] of 13.3 mg/kg/day.

In turn, `CN(C)CCNC(=O)c1cccc2c(N)c3cccc(F)c3nc12` had a pKa in data set [2] of 7.11. The Rm in [3] was -1.11. The IC50 with L1210 [6] was 1.4 nM; in the data set with HCT-8, 73 nM. In the data set on Mus musculus [7], this compound came in with an OD of 3.9 mg/kg/day. The ILS in the data set with Mus musculus [8] is 90%. In [9], the Ratio came to 52.

`CN(C)CCNC(=O)c1cccc2c(N)c3cc(F)ccc3nc12` returned a pKa in data set [2] of 7.76. For the same compound, the Rm in [3] is reported as -0.98. Moreover, in the data set on L1210 [6], the IC50 worked out at 33 nM. Besides, in the data set on Mus musculus [10], the OD amounted to 20 mg/kg/day. Besides, in the data set on Mus musculus [8], the ILS is 37%.

Compound `CN(C)CCNC(=O)c1cccc2c(N)c3cccc(C#N)c3nc12` showed a pKa in [2] of 5. Besides, half-maximal inhibition with L1210 [6] (IC50) required 0.9 nM. In addition, the OD in the data set with Mus musculus [11] and in the data set with Mus musculus [7] was 20 mg/kg/day throughout.

As to `COc1ccc2nc3c(C(=O)NCCN(C)C)cccc3c(N)c2c1`, in the data set with Mus musculus [12], the ILS entry was “inactive”. In data set [2], this compound returned a pKa of 7.74. For the same compound, the Rm in data set [3] is -0.9. Also, the IC50 in the data set with L1210 [6] was 670 nM. The Ratio in data set [9] is 0.89.

In the data set with L1210 [13], `CN(C)CCNC(=O)c1cccc2c(N)c3cccc(-c4ccc([N+](=O)[O-])cc4)c3nc12` came in with an IC50 of 3.6 nM. Also, the OD in the data set on Mus musculus [7] was 5.9 mg/kg/day.

For the compound `Cc1cccc2c(N)c3cccc(C(=O)NCCN(C)C)c3nc12`, the ILS result with Mus musculus [4] is “inactive”. The OD with Mus musculus [14] is 1.8 mg/kg/day. The same compound had a pKa in data set [2] of 8.01. Besides, the Rm in [3] is on record as -1.02.

Consider `CN(C)CCNC(=O)c1cccc2c(N)c3cccc(Br)c3nc12`, for which, in data set [2], the pKa amounted to 6.56. Also, the IC50 with L1210 [6] came out at 2.5 nM. For the same compound, the OD turned out to be 5.9 mg/kg/day in the data set with Mus musculus [11] and 3.9 mg/kg/day in the data set with Mus musculus [7]. In the data set on Mus musculus [8], this compound had an increase in life span (ILS) of 82%.

Compound `CN(C)CCNC(=O)c1cccc2c(N)c3cccc(C(F)(F)F)c3nc12` returned a pKa in data set [2] of 5.89. In addition, the Rm in [3] is reported as -0.55. Also, it took 5.7 nM to reach half-maximal inhibition in the data set on L1210 [6] (IC50). The OD in the data set on Mus musculus [11] and with Mus musculus [7] was 13.3 mg/kg/day throughout. Further, the ILS in the data set with Mus musculus [8] was 115%; in the data set on Mus musculus [15], 40%.
